In ChEMBL document CHEMBL3351464, “Identifying novel selective non-nucleoside DNA methyltransferase 1 inhibitors through docking-based virtual screening” (J Med Chem, 2014):
Blank lines part the entries; values can stand above or below the compound they belong to. Activity calls are given as the source filed them. The calls are words filed in the database; no cut-off is given here.

Assays:
[1] = molecular target: T1, DNA (cytosine-5)-methyltransferase 1 (Mus musculus, UniProt P13864); assay: Inhibition of N-terminal His6-tagged mouse DNMT1 (731 to 1602 residues) expressed in Escherichia coli BL21 (DE3) incubated for 15 mins before addition of [3H]-SAM and poly(dI-dC).poly(dI-dC) by liquid scintillation counting based radioactive methylation assay
Outline: (§1)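 Enzyme was preincubated with compound for 15 min at room temperature, then reacted for 60 min at 37°C. Products were filter-captured, washed and counted by scintillation. IC50 came from a nonlinear dose-response fit; single-point tests used 50 µM.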

[2] = molecular target: DNA (cytosine-5)-methyltransferase 1 (Mus musculus) (UniProt P13864); assay: (§2) Binding affinity to N-terminal His6-tagged mouse DNMT1 (731 to 1602 residues) expressed in Escherichia coli BL21 (DE3) by SPR assay
Outline: (§3)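 Measured by SPR at 25°C. Purified mouse DNMT1 was amine-coupled to a CM5 chip in 10 mM sodium acetate pH 5.0 and equilibrated overnight in HBS-EP (10 mM HEPES pH 7.4, 150 mM NaCl, 3 mM EDTA, 0.05% P20, 0.1% DMSO). Serially diluted compounds were injected with 120 s contact and 120 s dissociation, and KD was derived by the instrument evaluation software.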

[3] = molecular target: T1, DNA (cytosine-5)-methyltransferase 1; assay: as §2; outline: as §3
[4] = molecular target: T2, Histone-lysine N-methyltransferase SUV39H1 (Homo sapiens, UniProt O43463); assay: Inhibition of SUV39H1 (unknown origin) incubated for 15 mins before addition of biotinylated peptide H3 (1 to 21) and SAM by methylation assay
T2 sequence (O43463 whole entry): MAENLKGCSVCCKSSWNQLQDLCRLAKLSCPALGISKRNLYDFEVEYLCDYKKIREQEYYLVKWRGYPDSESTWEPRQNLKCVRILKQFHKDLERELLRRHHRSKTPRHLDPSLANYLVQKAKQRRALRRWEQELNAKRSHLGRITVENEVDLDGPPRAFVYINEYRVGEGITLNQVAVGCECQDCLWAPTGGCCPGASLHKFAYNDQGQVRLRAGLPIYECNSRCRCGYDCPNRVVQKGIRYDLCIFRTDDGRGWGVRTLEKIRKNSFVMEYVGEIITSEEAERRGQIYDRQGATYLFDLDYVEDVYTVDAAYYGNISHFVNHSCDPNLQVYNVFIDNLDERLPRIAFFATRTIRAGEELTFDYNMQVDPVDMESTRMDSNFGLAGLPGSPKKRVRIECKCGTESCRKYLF
Outline: (§4)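 AlphaLISA assays were run in modified Tris pH 9.0 with 100 nM biotinylated H3(1-21) and SAM at Km: MLL1 2 nM enzyme with 2 μM SAM; SUV39H1 3 nM with 20 μM; SET7/9 0.2 nM with 0.22 μM; G9a 0.03 nM with 50 μM. Enzyme and compound were preincubated for 15 min, then reacted for 60 min at room temperature before the beads were added. IC50 came from a nonlinear dose-response fit.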

[5] = molecular target: Histone-lysine N-methyltransferase 2A (Homo sapiens, UniProt Q03164); assay: Inhibition of MLL1 (unknown origin) incubated for 15 mins before addition of biotinylated peptide H3 (1 to 21) and SAM by methylation assay; outline: as §4
[6] = molecular target: DNA (cytosine-5)-methyltransferase 1 (Mus musculus) (UniProt P13864); assay: Inhibition of N-terminal His6-tagged mouse DNMT1 (731 to 1602 residues) at 200 uM expressed in Escherichia coli BL21 (DE3) incubated for 2 hrs using S-adenosylmethionine by ELISA
Outline: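 Mouse DNMT1 was purified by HisTrap, SUMO-tag cleavage, heparin and gel filtration. 200 nM enzyme was incubated with 200 μM compound (1% DMSO) and AdoMet in DNMT assay buffer at 37°C for 2 h. Capture and detection antibodies were then applied, followed by developer for 10 min at room temperature. Absorbance was read at 450 nm, with AdoHcy as reference.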

[7] = molecular target: T3, Histone-lysine N-methyltransferase EHMT2 (Homo sapiens, UniProt Q96KQ7); assay: Inhibition of G9a (unknown origin) incubated for 15 mins before addition of biotinylated peptide H3 (1 to 21) and SAM by methylation assay; outline: as §4
T3 sequence (Q96KQ7 whole entry): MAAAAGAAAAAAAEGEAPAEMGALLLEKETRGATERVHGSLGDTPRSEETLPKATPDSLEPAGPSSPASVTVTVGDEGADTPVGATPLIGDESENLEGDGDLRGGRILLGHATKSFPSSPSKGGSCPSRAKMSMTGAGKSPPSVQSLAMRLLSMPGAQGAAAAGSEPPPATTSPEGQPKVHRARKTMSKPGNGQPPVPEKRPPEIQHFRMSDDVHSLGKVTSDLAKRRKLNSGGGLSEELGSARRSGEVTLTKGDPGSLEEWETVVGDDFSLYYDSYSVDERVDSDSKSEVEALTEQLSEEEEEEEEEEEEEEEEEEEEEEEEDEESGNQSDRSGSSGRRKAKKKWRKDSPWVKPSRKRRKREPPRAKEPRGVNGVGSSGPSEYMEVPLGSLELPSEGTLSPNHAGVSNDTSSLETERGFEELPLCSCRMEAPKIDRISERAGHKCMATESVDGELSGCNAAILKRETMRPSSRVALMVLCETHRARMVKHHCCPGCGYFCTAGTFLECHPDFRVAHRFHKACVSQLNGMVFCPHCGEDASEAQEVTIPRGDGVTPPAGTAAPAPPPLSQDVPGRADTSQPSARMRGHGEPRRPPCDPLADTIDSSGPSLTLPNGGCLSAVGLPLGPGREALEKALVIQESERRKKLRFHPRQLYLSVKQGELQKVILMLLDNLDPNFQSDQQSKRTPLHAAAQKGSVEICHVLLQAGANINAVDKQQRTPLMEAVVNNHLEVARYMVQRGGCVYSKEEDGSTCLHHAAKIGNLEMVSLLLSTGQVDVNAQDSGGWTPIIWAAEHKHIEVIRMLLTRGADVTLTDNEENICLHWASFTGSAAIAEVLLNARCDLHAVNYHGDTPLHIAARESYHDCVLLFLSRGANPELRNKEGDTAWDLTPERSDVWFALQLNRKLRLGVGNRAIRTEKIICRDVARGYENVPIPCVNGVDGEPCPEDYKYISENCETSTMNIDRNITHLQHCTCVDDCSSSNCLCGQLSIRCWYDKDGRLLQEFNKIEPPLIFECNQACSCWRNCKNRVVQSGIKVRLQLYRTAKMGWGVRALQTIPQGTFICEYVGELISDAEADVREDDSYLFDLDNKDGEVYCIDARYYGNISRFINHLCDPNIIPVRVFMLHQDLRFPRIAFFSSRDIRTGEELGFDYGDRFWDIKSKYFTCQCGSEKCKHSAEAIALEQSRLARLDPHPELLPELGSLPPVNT

[8] = molecular target: DNA (cytosine-5)-methyltransferase 3A (Homo sapiens, UniProt Q9Y6K1); assay: Inhibition of DNMT3A (unknown origin) incubated for 15 mins before addition of [3H]-SAM and poly(dI-dC).poly(dI-dC) by liquid scintillation counting based radioactive methylation assay
[9] = Binding affinity to DNA (unknown origin) at 0.0625 to 0.5 mM by ethidium bromide dye based agarose gel electrophoresis method
[10] = molecular target: T4, Histone-lysine N-methyltransferase SETD7 (Homo sapiens, UniProt Q8WTS6); assay: Inhibition of SET7/9 (unknown origin) incubated for 15 mins before addition of biotinylated peptide H3 (1 to 21) and SAM by methylation assay; outline: as §4
T4 sequence (Q8WTS6 whole entry): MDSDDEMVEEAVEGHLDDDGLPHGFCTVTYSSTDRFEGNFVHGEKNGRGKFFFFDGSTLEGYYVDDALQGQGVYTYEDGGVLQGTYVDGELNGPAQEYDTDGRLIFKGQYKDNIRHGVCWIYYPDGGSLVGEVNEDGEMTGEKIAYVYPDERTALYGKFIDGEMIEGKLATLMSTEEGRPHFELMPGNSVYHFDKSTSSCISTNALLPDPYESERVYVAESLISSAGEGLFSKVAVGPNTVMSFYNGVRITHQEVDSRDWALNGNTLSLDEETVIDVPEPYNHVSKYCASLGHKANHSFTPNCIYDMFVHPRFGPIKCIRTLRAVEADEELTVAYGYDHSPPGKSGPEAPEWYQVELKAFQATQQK

[11] = molecular target: DNA (cytosine-5)-methyltransferase 3B (Homo sapiens, UniProt Q9UBC3); assay: Inhibition of DNMT3B (unknown origin) incubated for 15 mins before addition of [3H]-SAM and poly(dI-dC).poly(dI-dC) by liquid scintillation counting based radioactive methylation assay
[12] = test system: HCT-116; assay: Induction of apoptosis in human HCT116 cells incubated for 24 hrs by 7-AAD and annexin V staining-based flow cytometry; type: functional, cell-based
[13] = test system: HCT-116; assay: Induction of apoptosis in human HCT116 cells assessed as early apoptotic cells level at 3 uM incubated for 24 hrs by 7-AAD and annexin V staining-based flow cytometry (reference value: 4%); type: functional
[14] = test system: HCT-116; assay: Induction of apoptosis in human HCT116 cells assessed as viable cells at 1.5 uM incubated for 24 hrs by 7-AAD and annexin V staining-based flow cytometry (reference value: 92.2%); type: functional; conditions: HCT-116, 24 h, read-out: Activity
[15] = test system: HCT-116; assay: Induction of apoptosis in human HCT116 cells assessed as late apoptotic cells level at 3 uM incubated for 24 hrs by 7-AAD and annexin V staining-based flow cytometry (reference value: 3.1%); type: functional
[16] = test system: HCT-116; assay: Induction of apoptosis in human HCT116 cells assessed as late apoptotic cells level at 0.75 uM incubated for 24 hrs by 7-AAD and annexin V staining-based flow cytometry (reference value: 3.1%); type: functional
[17] = test system: HCT-116; assay: Induction of apoptosis in human HCT116 cells assessed as necrotic cells level at 1.5 uM incubated for 24 hrs by 7-AAD and annexin V staining-based flow cytometry (reference value: 0.7%); type: functional
[18] = test system: HCT-116; assay: Induction of apoptosis in human HCT116 cells assessed as necrotic cells level at 3 uM incubated for 24 hrs by 7-AAD and annexin V staining-based flow cytometry (reference value: 0.7%); type: functional
[19] = test system: HCT-116; assay: Induction of apoptosis in human HCT116 cells assessed as early apoptotic cells level at 1.5 uM incubated for 24 hrs by 7-AAD and annexin V staining-based flow cytometry (reference value: 4%); type: functional
[20] = test system: HCT-116; assay: Induction of apoptosis in human HCT116 cells assessed as early apoptotic cells level at 0.75 uM incubated for 24 hrs by 7-AAD and annexin V staining-based flow cytometry (reference value: 4%); type: functional
[21] = test system: HCT-116; assay: Induction of apoptosis in human HCT116 cells assessed as necrotic cells level at 0.75 uM incubated for 24 hrs by 7-AAD and annexin V staining-based flow cytometry (reference value: 0.7%); type: functional
[22] = test system: HCT-116; assay: Induction of apoptosis in human HCT116 cells assessed as late apoptotic cells level at 1.5 uM incubated for 24 hrs by 7-AAD and annexin V staining-based flow cytometry (reference value: 3.1%); type: functional
[23] = test system: HCT-116; assay: Induction of apoptosis in human HCT116 cells assessed as viable cells at 0.75 uM incubated for 24 hrs by 7-AAD and annexin V staining-based flow cytometry (reference value: 92.2%); type: functional; conditions: HCT-116, 24 h, read-out: Activity
[24] = molecular target: DNA (cytosine-5)-methyltransferase 1 (Mus musculus) (UniProt P13864); assay: Inhibition of N-terminal His6-tagged mouse DNMT1 (731 to 1602 residues) expressed in Escherichia coli BL21 (DE3) at 50 uM incubated for 15 mins before addition of [3H]-SAM and poly(dI-dC).poly(dI-dC) by liquid scintillation counting based radioactive methylation assay; outline: as §1
[25] = test system: HCT-116; assay: Induction of apoptosis in human HCT116 cells assessed as viable cells at 3 uM incubated for 24 hrs by 7-AAD and annexin V staining-based flow cytometry (reference value: 92.2%); type: functional; conditions: HCT-116, 24 h, read-out: Activity

T1 sequence (P13864 whole entry, the tested form may be a part): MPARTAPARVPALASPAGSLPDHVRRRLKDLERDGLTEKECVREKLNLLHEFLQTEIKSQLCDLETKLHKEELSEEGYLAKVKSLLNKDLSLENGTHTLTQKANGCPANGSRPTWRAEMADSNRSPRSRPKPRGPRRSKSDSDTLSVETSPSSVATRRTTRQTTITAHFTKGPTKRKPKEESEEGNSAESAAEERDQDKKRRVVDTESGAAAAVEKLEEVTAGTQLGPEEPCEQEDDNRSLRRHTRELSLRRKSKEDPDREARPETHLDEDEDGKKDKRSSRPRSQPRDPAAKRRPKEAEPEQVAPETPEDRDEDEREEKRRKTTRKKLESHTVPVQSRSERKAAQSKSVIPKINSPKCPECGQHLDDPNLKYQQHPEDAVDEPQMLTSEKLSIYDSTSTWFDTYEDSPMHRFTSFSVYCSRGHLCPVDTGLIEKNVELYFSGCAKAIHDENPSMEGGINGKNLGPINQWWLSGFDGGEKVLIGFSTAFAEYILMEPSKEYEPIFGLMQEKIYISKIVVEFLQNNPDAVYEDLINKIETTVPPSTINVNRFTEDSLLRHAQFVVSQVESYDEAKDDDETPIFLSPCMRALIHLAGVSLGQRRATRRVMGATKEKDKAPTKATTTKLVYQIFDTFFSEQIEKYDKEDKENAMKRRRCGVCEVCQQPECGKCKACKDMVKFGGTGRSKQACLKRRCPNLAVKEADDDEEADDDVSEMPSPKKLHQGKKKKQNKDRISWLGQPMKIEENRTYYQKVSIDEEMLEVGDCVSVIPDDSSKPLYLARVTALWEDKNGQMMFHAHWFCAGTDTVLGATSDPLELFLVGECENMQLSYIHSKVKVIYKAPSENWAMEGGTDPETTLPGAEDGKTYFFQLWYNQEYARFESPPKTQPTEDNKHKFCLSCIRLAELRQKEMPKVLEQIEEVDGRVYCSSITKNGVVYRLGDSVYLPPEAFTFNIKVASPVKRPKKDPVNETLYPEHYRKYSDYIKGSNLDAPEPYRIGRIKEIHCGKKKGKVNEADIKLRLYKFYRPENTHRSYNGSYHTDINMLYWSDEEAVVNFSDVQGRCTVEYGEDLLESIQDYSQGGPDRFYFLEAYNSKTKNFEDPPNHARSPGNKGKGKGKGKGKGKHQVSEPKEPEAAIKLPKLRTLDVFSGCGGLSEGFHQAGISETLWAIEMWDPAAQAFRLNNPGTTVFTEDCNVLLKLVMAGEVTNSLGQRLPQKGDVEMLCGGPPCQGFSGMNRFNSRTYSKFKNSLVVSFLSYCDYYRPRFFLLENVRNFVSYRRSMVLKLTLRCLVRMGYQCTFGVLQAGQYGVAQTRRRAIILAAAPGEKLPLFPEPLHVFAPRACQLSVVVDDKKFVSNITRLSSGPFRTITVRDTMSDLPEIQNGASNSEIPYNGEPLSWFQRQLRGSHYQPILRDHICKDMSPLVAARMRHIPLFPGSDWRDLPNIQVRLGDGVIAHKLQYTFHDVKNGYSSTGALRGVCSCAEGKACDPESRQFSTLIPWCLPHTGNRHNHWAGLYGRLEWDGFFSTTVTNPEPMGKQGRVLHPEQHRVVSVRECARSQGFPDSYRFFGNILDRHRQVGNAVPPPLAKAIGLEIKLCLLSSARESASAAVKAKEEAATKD
Chain of DNA (cytosine-5)-methyltransferase 1 (Mus musculus) (P13864 whole entry, the tested form may be a part): as above
Chain of DNA (cytosine-5)-methyltransferase 3A (Q9Y6K1 whole entry, looked up): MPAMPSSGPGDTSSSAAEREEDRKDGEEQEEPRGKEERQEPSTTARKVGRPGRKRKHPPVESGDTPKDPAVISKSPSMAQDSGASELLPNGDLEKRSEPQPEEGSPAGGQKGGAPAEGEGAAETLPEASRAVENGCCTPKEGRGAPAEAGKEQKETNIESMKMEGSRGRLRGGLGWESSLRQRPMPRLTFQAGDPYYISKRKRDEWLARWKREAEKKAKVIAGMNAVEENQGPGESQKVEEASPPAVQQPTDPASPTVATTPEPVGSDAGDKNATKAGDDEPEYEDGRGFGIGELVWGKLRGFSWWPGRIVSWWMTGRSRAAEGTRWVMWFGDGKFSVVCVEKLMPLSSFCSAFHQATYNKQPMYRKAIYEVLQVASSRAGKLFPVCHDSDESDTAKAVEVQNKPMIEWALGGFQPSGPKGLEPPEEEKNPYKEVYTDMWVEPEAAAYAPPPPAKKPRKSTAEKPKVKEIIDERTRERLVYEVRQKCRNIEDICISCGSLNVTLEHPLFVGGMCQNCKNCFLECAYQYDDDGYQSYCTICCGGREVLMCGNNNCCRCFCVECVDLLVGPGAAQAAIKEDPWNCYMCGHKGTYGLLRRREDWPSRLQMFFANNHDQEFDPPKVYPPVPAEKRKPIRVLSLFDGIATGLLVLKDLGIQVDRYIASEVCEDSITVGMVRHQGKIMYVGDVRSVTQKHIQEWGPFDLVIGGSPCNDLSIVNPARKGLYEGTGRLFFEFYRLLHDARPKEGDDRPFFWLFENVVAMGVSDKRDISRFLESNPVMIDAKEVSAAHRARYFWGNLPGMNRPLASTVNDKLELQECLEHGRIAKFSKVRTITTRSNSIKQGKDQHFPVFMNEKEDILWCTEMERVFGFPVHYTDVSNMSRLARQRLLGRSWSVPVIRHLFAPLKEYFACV

IC50 [1]: 10.3 µM | Activity [2]: Dose-dependent effect | Kd [3]: 1.09 µM | IC50 [4]: > 150 µM | IC50 [5]: > 150 µM | inhibition [6]: > 60% | IC50 [7]: > 150 µM | IC50 [8]: > 200 µM | Activity [9]: inactive | IC50 [10]: > 150 µM | IC50 [11]: > 200 µM
SMILES: OC(CNCCc1c[nH]c2ccccc12)Cn1c2ccccc2c2ccccc21 (racemic)

IC50 [1]: 1.7 µM | Activity [2]: Dose-dependent effect | Kd [3]: 0.91 µM | Activity [9]: inactive | inhibition [24]: 102%
SMILES: CC(C)NCC(O)COC(Cn1c2ccccc2c2ccccc21)Cn1c2ccccc2c2ccccc21 (racemic)
Activity [12]: Dose-dependent effect | Activity [13]: 42.7% | viability at 1.5 µM [14]: 76% | Activity [15]: 27.2% | Activity [16]: 4% | Activity [17]: 0.7% | Activity [18]: 2.6% | Activity [19]: 12.5% | Activity [20]: 4.6% | Activity [21]: 0.3% | Activity [22]: 10.8% | viability at 0.75 µM [23]: 91.1% | viability at 3 µM [25]: 27.5%
